Tested on: HEK-293T
Test: Multiplex assay against HEK293T
Assay type: toxicity, cell-based
Conditions: human
Procedure, shortened: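 Compound was added to live cells that had been stained at seeding with Hoechst33342, BioTracker Green Microtubule Cytoskeleton Dye, MitoTracker Red and Annexin V Alexa Fluor 680, and imaging followed on a CQ1 microscope at 37°C and 5% CO2. CellPathfinder machine-learning gating divided cells into Hoechst high-intensity objects or normal cells, normal cells into healthy, pyknosed or fragmented nuclei, and pyknosed cells into mitotic or apoptotic. Tubulin, mitochondrial-mass and membrane-permeability phenotypes are per cents of healthy-nucleus cells.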

[1] = 12 h, 1 µM, compound concentration 1 uM, replicate 1
[2] = 12 h, 1 µM, compound concentration 1 uM, replicate 2
[3] = 12 h, 10 µM, compound concentration 10 uM, replicate 1
[4] = 12 h, 10 µM, compound concentration 10 uM, replicate 2
[5] = 24 h, 1 µM, compound concentration 1 uM, replicate 1
[6] = 24 h, 1 µM, compound concentration 1 uM, replicate 2
[7] = 24 h, 10 µM, compound concentration 10 uM, replicate 1
[8] = 24 h, 10 µM, compound concentration 10 uM, replicate 2
[9] = 48 h, 1 µM, compound concentration 1 uM, replicate 1
[10] = 48 h, 1 µM, compound concentration 1 uM, replicate 2
[11] = 48 h, 10 µM, compound concentration 10 uM, replicate 1
[12] = 48 h, 10 µM, compound concentration 10 uM, replicate 2

COC(c1ccccc1)(c1ccccc1)[C@H](Oc1nc(C)cc(C)n1)C(=O)O [AMBRISENTAN]
Population Apoptotic (%) [1]: 38% | Population Fragmented Nuclei (%) [1]: 7% | Population Healthy Nuclei (%) [1]: 75% | Population Hoechst High Intensity Objects (%) [1]: 6% | Population Membrane Permeable-Phenotype (%) [1]: 0% | Population Mitochondria Different-Phenotype (%) [1]: 53% | Population Mitotic Cells (%) [1]: 61% | Population Normal (%) [1]: 93% | Population Pyknosed Nuclei (%) [1]: 16% | Population Tubulin-Different-Phenotype (%) [1]: 30% | Total Cell Count [1]: 249 | Population Healthy Nuclei (%) [2]: 81% | Population Hoechst High Intensity Objects (%) [2]: 11% | Population Mitochondria Different-Phenotype (%) [2]: 63% | Population Normal (%) [2]: 88% | Population Pyknosed Nuclei (%) [2]: 10% | Population Tubulin-Different-Phenotype (%) [2]: 23% | Total Cell Count [2]: 326 | Population Apoptotic (%) [3]: 33% | Population Fragmented Nuclei (%) [3]: 8% | Population Healthy Nuclei (%) [3]: 76% | Population Hoechst High Intensity Objects (%) [3]: 6% | Population Membrane Permeable-Phenotype (%) [3]: 0% | Population Mitochondria Different-Phenotype (%) [3]: 47% | Population Mitotic Cells (%) [3]: 66% | Population Normal (%) [3]: 93% | Population Pyknosed Nuclei (%) [3]: 15% | Population Tubulin-Different-Phenotype (%) [3]: 23% | Total Cell Count [3]: 383 | Population Apoptotic (%) [4]: 56% | Population Fragmented Nuclei (%) [4]: 5% | Population Healthy Nuclei (%) [4]: 80% | Population Hoechst High Intensity Objects (%) [4]: 13% | Population Mitochondria Different-Phenotype (%) [4]: 57% | Population Mitotic Cells (%) [4]: 43% | Population Normal (%) [4]: 86% | Population Pyknosed Nuclei (%) [4]: 14% | Population Tubulin-Different-Phenotype (%) [4]: 18% | Total Cell Count [4]: 262 | Population Apoptotic (%) [5]: 37% | Population Fragmented Nuclei (%) [5]: 9% | Population Healthy Nuclei (%) [5]: 76% | Population Hoechst High Intensity Objects (%) [5]: 4% | Population Membrane Permeable-Phenotype (%) [5]: 1% | Population Mitochondria Different-Phenotype (%) [5]: 30% | Population Mitotic Cells (%) [5]: 62% | Population Normal (%) [5]: 95% | Population Pyknosed Nuclei (%) [5]: 14% | Population Tubulin-Different-Phenotype (%) [5]: 19% | Total Cell Count [5]: 313 | Population Apoptotic (%) [6]: 43% | Population Healthy Nuclei (%) [6]: 82% | Population Hoechst High Intensity Objects (%) [6]: 7% | Population Membrane Permeable-Phenotype (%) [6]: 0% | Population Mitochondria Different-Phenotype (%) [6]: 39% | Population Mitotic Cells (%) [6]: 56% | Population Normal (%) [6]: 92% | Population Pyknosed Nuclei (%) [6]: 8% | Population Tubulin-Different-Phenotype (%) [6]: 16% | Total Cell Count [6]: 404 | Population Apoptotic (%) [7]: 30% | Population Fragmented Nuclei (%) [7]: 10% | Population Healthy Nuclei (%) [7]: 73% | Population Hoechst High Intensity Objects (%) [7]: 4% | Population Membrane Permeable-Phenotype (%) [7]: 0% | Population Mitochondria Different-Phenotype (%) [7]: 34% | Population Mitotic Cells (%) [7]: 69% | Population Normal (%) [7]: 95% | Population Pyknosed Nuclei (%) [7]: 15% | Population Tubulin-Different-Phenotype (%) [7]: 18% | Total Cell Count [7]: 441 | Population Apoptotic (%) [8]: 44% | Population Fragmented Nuclei (%) [8]: 8% | Population Healthy Nuclei (%) [8]: 78% | Population Hoechst High Intensity Objects (%) [8]: 12% | Population Mitochondria Different-Phenotype (%) [8]: 41% | Population Mitotic Cells (%) [8]: 55% | Population Normal (%) [8]: 87% | Population Pyknosed Nuclei (%) [8]: 12% | Population Tubulin-Different-Phenotype (%) [8]: 17% | Total Cell Count [8]: 318 | Population Apoptotic (%) [9]: 27% | Population Fragmented Nuclei (%) [9]: 17% | Population Healthy Nuclei (%) [9]: 72% | Population Hoechst High Intensity Objects (%) [9]: 2% | Population Membrane Permeable-Phenotype (%) [9]: 3% | Population Mitochondria Different-Phenotype (%) [9]: 22% | Population Mitotic Cells (%) [9]: 72% | Population Normal (%) [9]: 97% | Population Pyknosed Nuclei (%) [9]: 10% | Population Tubulin-Different-Phenotype (%) [9]: 13% | Total Cell Count [9]: 600 | Population Apoptotic (%) [10]: 40% | Population Fragmented Nuclei (%) [10]: 12% | Population Healthy Nuclei (%) [10]: 80% | Population Hoechst High Intensity Objects (%) [10]: 3% | Population Membrane Permeable-Phenotype (%) [10]: 0% | Population Mitochondria Different-Phenotype (%) [10]: 23% | Population Mitotic Cells (%) [10]: 59% | Population Normal (%) [10]: 96% | Population Pyknosed Nuclei (%) [10]: 7% | Population Tubulin-Different-Phenotype (%) [10]: 10% | Total Cell Count [10]: 605 | Population Apoptotic (%) [11]: 26% | Population Fragmented Nuclei (%) [11]: 14% | Population Healthy Nuclei (%) [11]: 77% | Population Hoechst High Intensity Objects (%) [11]: 2% | Population Membrane Permeable-Phenotype (%) [11]: 1% | Population Mitochondria Different-Phenotype (%) [11]: 18% | Population Mitotic Cells (%) [11]: 73% | Population Normal (%) [11]: 97% | Population Pyknosed Nuclei (%) [11]: 8% | Population Tubulin-Different-Phenotype (%) [11]: 13% | Total Cell Count [11]: 711 | Population Apoptotic (%) [12]: 53% | Population Healthy Nuclei (%) [12]: 79% | Population Hoechst High Intensity Objects (%) [12]: 7% | Population Membrane Permeable-Phenotype (%) [12]: 0% | Population Mitochondria Different-Phenotype (%) [12]: 27% | Population Mitotic Cells (%) [12]: 46% | Population Normal (%) [12]: 92% | Population Pyknosed Nuclei (%) [12]: 5% | Population Tubulin-Different-Phenotype (%) [12]: 15% | Total Cell Count [12]: 480

Reference: ChEMBL document CHEMBL5058577, “EUbOPEN Chemogenomics Library 2 (Multiplex)” (2022)
